Measurements collected from several papers.

Compound | species | sample | route | dose | setting | endpoint | value
CC(C)n1c(C2CCNCC2)nc2c([N+](=O)[O-])c(Br)c(Br)cc21 | human | urine | oral | 75 mg | single dose | renal clearance | 13.7 mL/min
N#Cc1cccc(-c2ccc3ncc(-c4cc(F)cc(F)c4)c(N4CCC(N)CC4)c3c2)c1O | human | plasma | intravenous | 50 µg | – | clearance | 85 mL/min
CN1CCC(COc2cnc(-c3cccc(Cn4nc(-c5cccc(C#N)c5)ccc4=O)c3)nc2)CC1 | human | plasma | intravenous | – | single dose | clearance | ~3 mL/min/kg
C[C@@H](Oc1ccc(S(C)(=O)=O)cc1C(=O)N1C[C@@H]2C[C@]2(c2cc(C(F)(F)F)on2)C1)C(F)(F)F | human | plasma | oral | 10 mg | single dose, fed | CL/F | 73.1 mL/min
OC[C@H]1O[C@@H](c2cc(Cc3ccc(C4CC4)cc3)c(Cl)c3c2CCO3)[C@H](O)[C@@H](O)[C@@H]1O | human | plasma | oral | 0.3 mg | single dose, fed, healthy volunteers | CL/F | 173 mL/min
C=CC(=O)NC1CCN(c2ncc3ncnc(Nc4ccc(Oc5ccc6c(c5)ncn6C)c(C)c4)c3n2)CC1 | male human | plasma | intravenous | 100 µg | single dose, healthy volunteers | clearance | 106 mL/min
CN(C)C(=O)c1cc2cnc(Nc3ccc(N4CCNCC4)cn3)nc2n1C1CCCC1 | human | plasma | oral | – | multiple doses, steady state, patients | CL/F | 343 mL/min
COc1ccc2c(c1)CN(C(=O)CCN1CCC(Cc3ccccc3)CC1)CC[S@@+]2[O-] | male human | plasma | intravenous | 0.4 mg/kg | healthy volunteers | clearance | 162 mL/min
CC(C)C[C@H](NC(=O)[C@H](CC(C)C)NC(=O)[C@H](Cc1c[nH]c2ccccc12)NC(=O)[C@H](CCC(=O)O)NC(=O)[C@@H](NC(=O)[C@H](Cc1ccccc1)NC(=O)[C@H](CCC(=O)O)NC(=O)[C@H](CCCCNC(=O)COCCOCCNC(=O)COCCOCCNC(=O)CC[C@H](NC(=O)CCCCCCCCCCCCCCCCCCC(=O)O)C(=O)O)NC(=O)[C@H](C)NC(=O)[C@H](CCCCN)NC(=O)[C@H](CCCCN)NC(=O)[C@H](CCC(=O)O)NC(=O)[C@H](CC(=O)O)NC(=O)[C@H](CC(C)C)NC(=O)[C@H](Cc1ccc(O)cc1)NC(=O)[C@H](CCCCN)NC(=O)[C@H](CO)NC(=O)[C@H](Cc1ccc(O)cc1)NC(=O)[C@H](CC(=O)O)NC(=O)[C@H](CO)NC(=O)[C@@H](NC(=O)[C@H](Cc1ccccc1)NC(=O)[C@@H](NC(=O)CNC(=O)[C@H](CCC(N)=O)NC(=O)C(C)(C)NC(=O)[C@@H](N)Cc1c[nH]cn1)[C@@H](C)O)[C@@H](C)O)C(C)C)C(=O)N[C@@H](CCC(=O)O)C(=O)NCC(=O)NCC(=O)N1CCC[C@H]1C(=O)N[C@@H](CO)C(=O)N[C@@H](CO)C(=O)NCC(N)=O | human | plasma | subcutaneous | 16 mg | multiple doses, once daily, steady state, patients | CL/F | 0.333 mL/min
COc1ccc(F)cc1C(=O)NCc1ccc(-c2nn([C@@H](C)C(F)(F)F)c(N)c2C(N)=O)cc1 | male human | urine | oral | 200 mg | – | renal clearance | 4.83 mL/min
